Published values collected from several papers.
Compare with care: the assays were run in different laboratories.
Target: Serine/threonine-protein kinase Nek5 (NEK5, Homo sapiens, UniProt Q6P3R8)
Sequence (Q6P3R8 1-708, as in one of the studies): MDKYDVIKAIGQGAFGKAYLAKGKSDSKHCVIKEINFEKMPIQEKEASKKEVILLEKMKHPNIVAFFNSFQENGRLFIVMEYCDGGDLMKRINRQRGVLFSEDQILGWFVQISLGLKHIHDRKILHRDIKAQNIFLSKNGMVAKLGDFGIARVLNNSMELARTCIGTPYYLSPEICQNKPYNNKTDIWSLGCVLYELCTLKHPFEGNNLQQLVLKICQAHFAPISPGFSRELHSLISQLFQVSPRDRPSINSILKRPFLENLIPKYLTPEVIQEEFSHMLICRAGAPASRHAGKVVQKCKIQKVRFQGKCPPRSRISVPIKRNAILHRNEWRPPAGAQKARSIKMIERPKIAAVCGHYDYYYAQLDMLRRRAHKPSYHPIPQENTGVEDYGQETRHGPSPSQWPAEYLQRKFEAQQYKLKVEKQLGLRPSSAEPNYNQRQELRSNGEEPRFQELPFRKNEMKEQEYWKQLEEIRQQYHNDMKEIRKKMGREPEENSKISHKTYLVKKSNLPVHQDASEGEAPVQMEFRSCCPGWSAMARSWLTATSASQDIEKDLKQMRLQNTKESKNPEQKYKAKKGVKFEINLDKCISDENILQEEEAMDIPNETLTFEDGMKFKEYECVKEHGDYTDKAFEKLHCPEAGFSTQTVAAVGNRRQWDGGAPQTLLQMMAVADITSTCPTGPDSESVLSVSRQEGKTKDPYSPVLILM

| SMILES | effect on | method | concentration | remaining binding |
| --- | --- | --- | --- | --- |
| COc1ncc2cc3ccccc3nc2c1C#N | cell-free assay | competition with immobilised ligand | 5 µM | 88% |
| Cc1cnc(Nc2ccc(C(=O)N3CCC(N4CCCC4)CC3)cc2)nc1-c1cc2ccccc2s1 | binding | competition with immobilised ligand | 1 µM | 0.1% |
| N[C@@H]1CCN(c2nccc(-c3cnn4ncccc34)n2)C1 | binding | – | 1 µM | 100% |
| O=C(c1ccc(Nc2nccc(-c3cc4ccccc4s3)n2)cc1)N1CCC(N2CCCC2)CC1 | binding | competition with immobilised ligand | 1 µM | 15% |
| c1ccc(N2CCN(Cc3nc4ccccc4[nH]3)CC2)nc1 | binding | competition with immobilised ligand | 1 µM | 100% |
| COc1cnc(Nc2cccc(S(N)(=O)=O)c2)nc1N1CCN(c2ccccc2)CC1 | binding | competition with immobilised ligand | 1 µM | 42% |
| C=CC(=O)N1CCC(C(=O)NCC(=O)N2CCN(c3nc(-c4cnc(N)nc4C(F)F)nc(N4CCOCC4)n3)CC2)CC1 | binding | competition with immobilised ligand | 1 µM | 100% |
| CC(=O)N1CCC(c2ccc(C(=O)NC(=N)N)cc2C(F)(F)F)CC1 | cell-free assay | competition with immobilised ligand | 1 µM | 100% |
| CN(C)c1nccc(-c2cnn3ncccc23)n1 | binding | – | 1 µM | 100% |
| O=C(NCC1CCOCC1)c1n[nH]cc1NC(=O)c1c(F)cccc1F | binding | competition with immobilised ligand | 1 µM | 100% |
| C[C@H](c1ccc(F)cc1)N(Cc1cccc(C(=O)O)c1)C(=O)c1cnc2ccccc2c1 | cell-free assay | competition with immobilised ligand | 1 µM | 100% |
| C[C@@H]1CCN(c2nccc(-c3cnn4ncccc34)n2)C1 | binding | – | 1 µM | 100% |
| Cc1cc(NC(=O)c2cccc(S(F)(F)(F)(F)F)c2)cc(-n2ccn3nc(-c4cccnc4)cc23)c1 | cell-free assay | competition with immobilised ligand | 1 µM | 86.8% |
| Nc1ncc2c(n1)-c1c([nH]c3ccc(C#CC4CC4)cc13)CCCC2 | binding | competition with immobilised ligand | 1 µM | 100% |
| CC1CCCN1c1nccc(-c2cnn3ncccc23)n1 (stereo not drawn) | binding | – | 1 µM | 100% |
| COc1ccc2c(O[C@@H]3C[C@H]4C(=O)N[C@]5(C(=O)O)CC5/C=C\CCCCC[C@H](NC(=O)OC5CCCC5)C(=O)N4C3)cc(-c3csc(NC(=O)C(C)C)n3)nc2c1C (stereo partly drawn) | cell-free assay | competition with immobilised ligand | 1 µM | 98% |
| CN(CCCC(F)(F)F)c1nccc(-c2cnn3ncccc23)n1 | binding | – | 1 µM | 100% |
| CNC(=O)[C@@H]1CC[C@@H](n2c(-c3ccc4cnccc4c3)nc3ccc(C(=O)NCc4cccc(C(N)=O)c4)cc32)C1 | binding | competition with immobilised ligand | 1 µM | 100% |
| O=C(Nc1cccnn1)N1CCC(=Cc2cccc(Oc3ccc(C(F)(F)F)cn3)c2)CC1 | cell-free assay | competition with immobilised ligand | 1 µM | 97% |
| O=C(NCCCN1CCOCC1)c1ccc(Nc2nccc(-c3cc4ccccc4s3)n2)cc1 | binding | competition with immobilised ligand | 1 µM | 4.4% |
| F[C@@H]1CCN(c2nccc(-c3cnn4ncccc34)n2)C1 | binding | – | 1 µM | 100% |
